The source of these data is paper PMC9061760 (RSC Advances, 2019).

The nature of data set [1]: Steady state UV/Vis absorption. The data set is classed as physicochemical. The following applies: for ε 355 (extinction coefficient): 355 nm.
A short description of another data set: Laser flash photolysis. The data set is classed as physicochemical. The following applies: excitation 355 nm, 30 mJ, 0.4 mM in 5× PBS buffer, pH 7. A digest of the protocol: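 Transient absorption after a single 355 nm pulse (third harmonic) from a Nd:YAG laser at 30 mJ pulse energy. Test compound at 0.4 mM in 5× PBS buffer, pH 7, in a 1 cm × 1 cm cuvette. The kinetic trace of the transient species, assigned to the nitronate, was followed over time to obtain its decay.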

Several values for one entry are separate records, joined by “and”; a condition that tells them apart may be missing. Equal values may be shown once.

In the case of `N[C@@H](CC(=O)O)C(=O)OC(C(=O)O)c1ccccc1[N+](=O)[O-].O=C(O)C(F)(F)F` (mixture of isomers) [1a, α-carboxynitrobenzyl L-aspartate], the “ε 355 (extinction coefficient)” value in data set [1] is 430 M⁻¹ cm⁻¹.

`N[C@@H](CC(=O)O)C(=O)OC(C(=O)O)c1cc2c(cc1[N+](=O)[O-])OCO2.O=C(O)C(F)(F)F` (stereo partly drawn) [1b, α-carboxynitropiperonyl L-aspartate]: in “Laser flash photolysis”, the “time constant of nitronate decay observed at 430 nm” value was 0.87 ms and 0.87 ± 0.04 ms. Besides, in data set [1], the “λmax (additional absorption band)” value is 365 nm and the “ε 355 (extinction coefficient)” value is 4060 M⁻¹ cm⁻¹. In data set [1] (at 365 nm), the “extinction coefficient at λmax” value was ~ 4000 M^−1 cm^−1.
